Assay results taken from the RNAGym collection of RNA variant scans (doi:10.1126/science.aae0568).
Variants at the floor of the assay were thinned out.

B1: tRNA (parent)
chain: GUUCCGUUGGCGUAAUGGUAACGCGUCUCCCUCCUAAGGAGAAGACUGCGGGUUCGAGUCCCGUACGGAACG

Variants of: B1
Test: yeast fitness relative to wild type (ratio to wild type); higher = fitter; tRNA-Arg(CCU), competitive growth, 37 C, YPD
Summary of the method: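 Amplicons of the tRNA-Arg(CCU) gene were sequenced, 100-nucleotide paired-end, from the start population and from each end population of a pooled yeast competition. The competition, in six parallel replicates, lasted 24 hours in YPD at 37°C. Fitness relative to wild type was calculated from changes in genotype frequencies. Genotypes had to have ≥ 100 starting reads, and estimates < 0.5 were set to 0.5.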
In the case of U13C A15C G48A, the yeast fitness is reported as ≤ 0.5. For U13C A37U C49G, the yeast fitness was ≤ 0.5. With U13C A43G U53A the yeast fitness was ≤ 0.5. In the case of U13A A14C A21C G25A C61A, the yeast fitness is reported as ≤ 0.5. A14C C62U gave a yeast fitness of 0.853. With G12C G17A C34G A40U A42U G67C the yeast fitness was ≤ 0.5. In the case of U13G C22U A45U U59C, the yeast fitness is reported as 0.54. For A14C C55G G68C, the yeast fitness was ≤ 0.5. In the case of A14C C55G A57U C62U, the yeast fitness is reported as ≤ 0.5. In the case of U13C A65G A70C, the yeast fitness is reported as 0.744. In the case of U13C G17A C22A G25A, the yeast fitness is reported as ≤ 0.5. For U13A C34A A37G, the yeast fitness was ≤ 0.5. In the case of U13A C55U A65C, the yeast fitness is reported as 0.596. U13A U28C showed a yeast fitness of 0.992. U13G C27A C30A G63C showed a yeast fitness of 0.537. In the case of U13C U47C C62U C66U, the yeast fitness is reported as ≤ 0.5. For A14C A15U C34G G50A, the yeast fitness was ≤ 0.5. In the case of U13A U54C, the yeast fitness is reported as 0.934. For U13A A20G A42G C46U, the yeast fitness was ≤ 0.5. U13A G25C A45G showed a yeast fitness of 0.535. In the case of U13A U19A A42U G51C, the yeast fitness is reported as ≤ 0.5. For U13A A37G, the yeast fitness was 0.714. With U13C A42U U54C A65C the yeast fitness was ≤ 0.5. With G12C G23C A42U G44C U54A the yeast fitness was ≤ 0.5. Work on G12C U13C A20C C24G G39C G68C yielded a yeast fitness of 0.511. In the case of U13A A15C U54G C66G G67C, the yeast fitness is reported as ≤ 0.5. With U13A G23C C27G U53C C61A the yeast fitness was 0.509. A14C G44C showed a yeast fitness of 0.577. In the case of U13A A20G C24U U35C C49U C60A C66G, the yeast fitness is reported as ≤ 0.5. U13G C46G gave a yeast fitness of 1.12. In the case of U13C C33G A40G U59A, the yeast fitness is reported as ≤ 0.5. Variant U13A C27U G50U has a yeast fitness of 0.674. In the case of A14C, the yeast fitness is reported as 0.868. In the case of A14G, the yeast fitness is reported as 0.796. In the case of A14C C24U G51C U54A, the yeast fitness is reported as ≤ 0.5. Variant A14C C22G G25A C31U has a yeast fitness of 0.528. For U13G U26C C49G, the yeast fitness was ≤ 0.5. In the case of U13A C22G G25C C27U C30G C55A, the yeast fitness is reported as ≤ 0.5. In the case of A14G A15G A45U C66U, the yeast fitness is reported as 0.619. In the case of U13G A14U U16A G17U, the yeast fitness is reported as ≤ 0.5. U13C C29A A69C gave a yeast fitness of 0.576. Variant G12C U47A A70G has a yeast fitness of 0.554. U13A A21U A42U G44C showed a yeast fitness of 0.652. In the case of A14C A21U C46A A69C, the yeast fitness is reported as 0.59. In the case of A14C C31U A69U, the yeast fitness is reported as ≤ 0.5. Variant G12C G63C has a yeast fitness of 0.699. In the case of U13C C31U G44C, the yeast fitness is reported as 0.844. A14C G68C gave a yeast fitness of 0.687. In the case of G12C G25C C60A A69U, the yeast fitness is reported as ≤ 0.5. In the case of A14C C24U A40U C55G, the yeast fitness is reported as ≤ 0.5. In the case of A14C A21G A37C G50A A57C, the yeast fitness is reported as ≤ 0.5. In the case of U13G C30U C55A, the yeast fitness is reported as ≤ 0.5. In the case of U13C G23C C30G A65C, the yeast fitness is reported as ≤ 0.5. With U13C U47C U64G G68C the yeast fitness was ≤ 0.5. With A14G A15C C46A A69U the yeast fitness was ≤ 0.5. With A14C U35C the yeast fitness was 0.695. For U13G G41U C66G, the yeast fitness was ≤ 0.5. For U13A C29U A43G U54A U59C C61A, the yeast fitness was ≤ 0.5. In the case of G12C U19A C27G C62A, the yeast fitness is reported as ≤ 0.5. With U13A A15G U16G A57G C61A the yeast fitness was ≤ 0.5. In the case of A14C C49A G58U, the yeast fitness is reported as ≤ 0.5. Variant U13A C46U has a yeast fitness of 0.875. Variant U13A C27G A45G U64A has a yeast fitness of 0.62. With A14C A15U C30U C34G A43G G48C C49U C61U the yeast fitness was ≤ 0.5. With U13A C33U A45C C46G U54C A69U the yeast fitness was ≤ 0.5. In the case of U13G C29U C33U G63A, the yeast fitness is reported as ≤ 0.5. In the case of A14C G39C C60U, the yeast fitness is reported as ≤ 0.5. With A14C A20C G67A the yeast fitness was ≤ 0.5. For A14C A36G A43U G68A, the yeast fitness was 0.522. In the case of A14C C27U C34G G51A G67U, the yeast fitness is reported as ≤ 0.5. For G12C G17C, the yeast fitness was 0.637. Work on U13G G41C yielded a yeast fitness of 0.782. U13C G48A C62A gave a yeast fitness of 0.689. In the case of U13A A15G G48A G63A A65C, the yeast fitness is reported as ≤ 0.5. U13G A42U C55U C62G A70C gave a yeast fitness of 0.525. For U13A A15C A45G C55U C61G A69C, the yeast fitness was ≤ 0.5. In the case of U13A U19C A20U C29G C33G A37G C49U C66U, the yeast fitness is reported as 0.601. A14C U19C C33G gave a yeast fitness of 0.641. In the case of A14C A20U C31U G38C U59A, the yeast fitness is reported as ≤ 0.5. A14C G39A gave a yeast fitness of 0.754. A14C A65C showed a yeast fitness of 0.635. Variant A14C A65U has a yeast fitness of 0.62. In the case of A14C A37C A65U, the yeast fitness is reported as ≤ 0.5. With U13A A57C the yeast fitness was 0.604. For U13A C22G G25C C27U C30G A57C A69U, the yeast fitness was ≤ 0.5. With U13C A14U C61A the yeast fitness was ≤ 0.5. With U13G A42C U47A G67C the yeast fitness was ≤ 0.5. In the case of U13A C27G G52A U53C G63C, the yeast fitness is reported as ≤ 0.5. For A14C C30A A36G C62U G63A A70U, the yeast fitness was ≤ 0.5. For U13A A42U G63A, the yeast fitness was 0.699. For U13G G56A, the yeast fitness was 1.06. In the case of A14C A36G G41A G48C U59C A70C, the yeast fitness is reported as ≤ 0.5. With U13G A40G G44C C61G the yeast fitness was ≤ 0.5. In the case of A14C A20G A45C A57C, the yeast fitness is reported as ≤ 0.5. In the case of U13C G48C C49U, the yeast fitness is reported as 0.772. For U13C A43G G50C G67A, the yeast fitness was ≤ 0.5. In the case of U13G C61A C66A, the yeast fitness is reported as ≤ 0.5. In the case of U13A A14U C49A, the yeast fitness is reported as ≤ 0.5. In the case of G12C U32G C33G G68C, the yeast fitness is reported as ≤ 0.5. In the case of U13G C61A G67A, the yeast fitness is reported as ≤ 0.5. With U13C C22U A45C G48C the yeast fitness was ≤ 0.5. With U13C U35C G48A C60A the yeast fitness was ≤ 0.5. In the case of G12C U59C C60A, the yeast fitness is reported as ≤ 0.5. In the case of U13A A14C C22A, the yeast fitness is reported as ≤ 0.5. G12C G25A gave a yeast fitness of 0.848. For G12C U47G C49A A69U, the yeast fitness was ≤ 0.5. With U13C C31A C46U A70C the yeast fitness was ≤ 0.5. For A14C C24G G41A G44A U53A C66U, the yeast fitness was ≤ 0.5. In the case of U13A A14U C22A G48C, the yeast fitness is reported as ≤ 0.5. In the case of U13G U32A C33A, the yeast fitness is reported as ≤ 0.5. Work on A14C C30U A37C yielded a yeast fitness of 0.552. With U13A U28C U32A the yeast fitness was 0.698. In the case of U13A A14U C22G A37G G41A, the yeast fitness is reported as ≤ 0.5. Variant U13A A15G C66U has a yeast fitness of 0.644. In the case of U13C A15C C46G A69C, the yeast fitness is reported as ≤ 0.5. With A14C U16C G51C G58A the yeast fitness was 0.528. In the case of A14C A45U G50C C66G, the yeast fitness is reported as ≤ 0.5. In the case of A14C A15C U16C C27U C29A C34G G50C, the yeast fitness is reported as ≤ 0.5. For A14C C46G C60G, the yeast fitness was ≤ 0.5. In the case of A14C G48C C55U G63U, the yeast fitness is reported as ≤ 0.5. With G12C U16A C24G G58C C61G the yeast fitness was ≤ 0.5. With A14C G18A A20U the yeast fitness was ≤ 0.5. With G12U A57C the yeast fitness was ≤ 0.5. Work on A14C A20U C31U G38C G67A yielded a yeast fitness of 0.53. With U13C A43U C46G the yeast fitness was ≤ 0.5. G12C G58A C62U A69C showed a yeast fitness of 0.699. For A14C G23A A45U C61U, the yeast fitness was 0.782. Work on A14C A70G yielded a yeast fitness of 0.749. For U13C U32C A40G, the yeast fitness was ≤ 0.5. For U13C C29U C55U, the yeast fitness was ≤ 0.5. With A14C U19A the yeast fitness was 0.602. U13C C27G G63C showed a yeast fitness of 0.548. U13C A15C A20G C22U G25A C27G C30A A57C gave a yeast fitness of 0.542. With U13G G17C C31U the yeast fitness was ≤ 0.5. In the case of U13C A14G A42C C61G C62U, the yeast fitness is reported as ≤ 0.5. With U13C the yeast fitness was 1.01. Variant U13A has a yeast fitness of 0.993. U13G showed a yeast fitness of 1.03. Variant U13C A21G G39C G50A U59G C61A C62U has a yeast fitness of 0.502. With U13C A57G the yeast fitness was 0.919. In the case of A14C U19G C31G C33U A42G U64C A65G A69C, the yeast fitness is reported as ≤ 0.5. With U13G G41C G51A the yeast fitness was 0.564. In the case of U13C U26G U35C G63A A70G, the yeast fitness is reported as ≤ 0.5. U13C A20C gave a yeast fitness of 0.903. U13A A21C U35C G39A A42C A43G C46U A65C gave a yeast fitness of 0.55. U13A A21C U35C G39A A42C A43G C46U showed a yeast fitness of 0.63. U13A A40U C55U showed a yeast fitness of 0.681. With U13A A69C the yeast fitness was 0.988. In the case of A14C G17C G18A G23C, the yeast fitness is reported as 0.554. Work on A14C U59C yielded a yeast fitness of 0.687. Variant G12C G38A has a yeast fitness of 0.687. U13G C49G showed a yeast fitness of 0.823. In the case of U13C A15G C29A, the yeast fitness is reported as 0.508. For U13A C24U C49G, the yeast fitness was ≤ 0.5. For G12C U16A A21C, the yeast fitness was ≤ 0.5. In the case of U13C G25C U28G G58A C60G, the yeast fitness is reported as 0.622. Work on A14C C24G C31A C33G G44C yielded a yeast fitness of 0.584. For U13A C46U G67C, the yeast fitness was 0.53. For A14C G52C A57C G63C, the yeast fitness was ≤ 0.5. In the case of A14C C22U A70G, the yeast fitness is reported as ≤ 0.5. For U13C A21C C27U G63A A65G, the yeast fitness was ≤ 0.5. With A14C C27G C46G C62U the yeast fitness was ≤ 0.5. With A14C C24U U35C C46G G52A C61A the yeast fitness was 0.535. Work on U13A G52A yielded a yeast fitness of 0.643. Work on U13A G51A G56A yielded a yeast fitness of 0.628. For U13C C22A G23C C34U A36G A40U, the yeast fitness was ≤ 0.5. Variant U13C A40C has a yeast fitness of 0.882.
